Most compounds without a hit are left out; they make up all but 2.3% or so of the library.
Fam108B inh: blocks mouse Fam108B hydrolase in RBBP9 counter-screen; AID 1947; recombinant Fam108B, FP-Rh probe fluorescence polarization; inhibition, % at 9.51 µM; 300,000 tested, 0.33% active;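 active = inhibition above the screen mean inhibition plus 3 SD, computed separately per campaign, cut at about 18% in these data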;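 also: inhibitors lower polarization as less probe binds the enzyme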
PME-1 primary: blocks human protein phosphatase methylesterase 1 | 320,000 tested, 0.53% active | Q9Y570 | inhibition, % at 5.9 µM | AID 2130 | recombinant PME-1, FP-Rh probe fluorescence polarization;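 active = inhibition above the campaign mean of all compounds plus 3 SD, cut at about 26% in these data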;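 also: competitive labeling of PME-1 active site by serine hydrolase directed probe; 0% = PME-1 with DMSO and 100% = wells lacking PME-1 enzyme; inhibitors block probe labeling so polarization falls and inhibition rises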
PAD4 FP inh: PAD4 (human) enzyme inhibition | inhibition, % at 6.36 µM | 330,000 tested, 0.41% active | recombinant PAD4, RCA probe fluorescence polarization;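 active = percent inhibition above a cutoff equal to the mean of all tested compounds plus 3 SD, cut at about 15% in these data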;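 also: 0% = PAD4 with RCA probe and DMSO and 100% = probe without PAD4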
GSTO1 inh: counter-screen for RBBP9 inhibitors: inhibitors of human GSTO1 | inhibition, % at 5.96 µM | recombinant GSTO1, activity-based probe fluorescence polarization | P78417 | 300,000 tested, 1.1% active;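 active = inhibition above the campaign mean inhibition plus 3 SD, cut at about 35% in these data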;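 also: 0% = GSTO1-1 with DMSO and 100% = wells lacking GSTO1-1 enzyme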
Target sequence (P78417 whole entry, looked up): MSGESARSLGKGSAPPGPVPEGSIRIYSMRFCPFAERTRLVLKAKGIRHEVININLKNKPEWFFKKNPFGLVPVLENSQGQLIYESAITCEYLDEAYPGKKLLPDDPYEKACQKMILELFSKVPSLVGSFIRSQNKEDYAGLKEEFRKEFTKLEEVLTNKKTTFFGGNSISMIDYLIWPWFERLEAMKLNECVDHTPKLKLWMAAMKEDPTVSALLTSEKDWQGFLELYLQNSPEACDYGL
RBBP9 inhibitor: inhibitors of human serine hydrolase RBBP9; O75884; recombinant RBBP9, FP-Rh probe fluorescence polarization; inhibition, % at 7.94 µM; 220,000 tested, 0.2% active; AID 1515;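 active = inhibition above the campaign mean of all tested compounds plus 3 SD, cut at about 14% in these data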;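 also: plate controls were DMSO wells with RBBP9 for no effect and wells lacking RBBP9 protein for full effect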
Target sequence (O75884 whole entry, looked up): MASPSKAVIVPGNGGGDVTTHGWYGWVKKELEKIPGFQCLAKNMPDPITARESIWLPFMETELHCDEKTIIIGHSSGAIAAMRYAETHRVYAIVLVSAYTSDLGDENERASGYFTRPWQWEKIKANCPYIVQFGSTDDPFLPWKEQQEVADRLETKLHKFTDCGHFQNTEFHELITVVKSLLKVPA
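System: RBBP9 protein / Buffer or medium: Tris/NaCl buffer pH 8.0 with 0.1% Pluronic / Probe or stimulus: Serine-hydrolase probe FP-Rh, 375 nM pre-mixing / Dosing: 7.94 µM single dose, 0.794% DMSO / Times: enzyme-compound preincubation 30 min, then probe labeling 45 min, 25 °C / Technique: fluorescence polarization (mP), excitation 525 nm, emission 598 nm / Replication: singlicate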
PRMT1 FP inh: blocks human protein arginine methyltransferase 1; inhibition, % at 2.79 µM; AID 652257; 370,000 tested, 1.3% active; Q99873; recombinant PRMT1, activity-based probe fluorescence polarization;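 active = inhibition above about 21% made by adding two undisclosed values, limit read from the data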
Target sequence (Q99873 whole entry, looked up): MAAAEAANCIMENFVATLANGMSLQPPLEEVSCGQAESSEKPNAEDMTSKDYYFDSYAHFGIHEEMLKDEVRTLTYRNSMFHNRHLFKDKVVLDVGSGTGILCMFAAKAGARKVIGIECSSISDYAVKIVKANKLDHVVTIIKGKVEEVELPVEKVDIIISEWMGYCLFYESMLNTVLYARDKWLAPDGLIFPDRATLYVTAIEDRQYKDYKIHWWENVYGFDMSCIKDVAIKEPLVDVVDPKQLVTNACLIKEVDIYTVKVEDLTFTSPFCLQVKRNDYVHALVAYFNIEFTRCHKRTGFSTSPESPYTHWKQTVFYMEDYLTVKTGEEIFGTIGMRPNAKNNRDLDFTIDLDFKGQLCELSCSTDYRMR
Fam108b inh conf: Fam108b (mouse) hydrolase inhibition, confirmation assay. recombinant Fam108b, FP-Rh probe fluorescence polarization. AID 1978. shares compounds with Fam108B inh. 930 tested, 44% active. inhibition, % at 9.51 µM;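 active = inhibition above a limit from the primary screen, the mean over all compounds plus 3 SD, cut at about 19% in these data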;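 also: 0% = median of active Fam108b wells and 100% = catalytically dead S170A mutant; inhibitors free the probe so polarization falls as inhibition rises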
Fam108b inh: mouse ABHD17B inhibition; shares compounds with Fam108B inh; recombinant Fam108b, gel-based ABPP, fluorophosphonate probe; inhibition, % at 20 µM; 260 tested, 44% active; AID 588649; in the data active = inhibition above about 40%
The depositor's hits bear a star; · = no result given; + = active, no number.

SMILES | Fam108B inh | PME-1 primary | PAD4 FP inh | GSTO1 inh | RBBP9 inhibitor | PRMT1 FP inh | Fam108b inh conf | others
O=[N+]([O-])c1ccc(N/N=C/c2cccc(O)c2O)cc1 | 19.2* | 33.2* | 1.1 | 21.6 | · | 10.0 | 93.2*
CC(C)C1C(=O)CC(c2ccccc2)NC1c1ccccc1 (centres undefined) | 6.2 | 5.6 | -4.9 | 1.9 | · | -4.0 | ·
Cc1cc(N/N=C/c2ccccc2)nc(N2CCOCC2)n1 | 2.2 | 0.1 | 5.3 | -5.5 | -6.0 | 2.6 | ·
Oc1ccccc1C(=S)N1CCCC1 | -0.1 | -5.5 | 1.4 | -0.4 | · | 9.2 | ·
COc1ccccc1NC(=O)N1CCc2[nH]c3ccc(F)cc3c2C1 | 21.5* | 5.5 | -11.8 | 3.9 | -4.2 | 2.9 | -5.7
CC(=O)Nc1ccc(N=Cc2c(O)c(C(=O)Nc3ccccc3)cc3ccccc23)cc1 | 21.8* | 3.1 | -4.2 | -8.4 | 3.2 | 5.9 | 14.0
CCCOc1ccc(N2C(=O)CC(NCCNc3ccc(S(=O)(=O)CC)cc3)C2=O)cc1 (centres undefined) | -4.3 | -6.7 | 2.8 | -4.2 | -2.4 | 6.7 | ·
Cc1cccc2c(N=Nc3ccc(S(=O)(=O)Nc4cccc(Cl)c4)cc3[N+](=O)[O-])c(O)[nH]c12 | 36.1* | 31.6* | -1.3 | 15.2 | -4.3 | 1.3 | 27.7*
COc1ccc(-c2csc3nc(-c4ccccc4OC)oc(=O)c23)cc1 | 27.9* | -9.3 | 1.5 | 3.0 | 1.0 | -3.0 | 51.5* | Fam108b inh=85.0*
CC(Sc1nc(N)cc(=O)[nH]1)C(=O)Nc1cccc(Cl)c1 (centres undefined) | -4.5 | -0.9 | -2.2 | 2.9 | -10.8 | 1.8 | ·
O=C(NCc1ccccc1)c1ccc2c(=O)[nH]c3c(C(=O)NCC4CCCO4)sc(=S)n3c2c1 (centres undefined) | 33.6* | 10.8 | -7.6 | 18.0 | 3.6 | 1.4 | 19.5*
Cc1ccc(NS(=O)(=O)c2cc([N+](=O)[O-])ccc2NNC(=S)Nc2cc(C)ccc2C)c(C)c1 | 27.1* | 22.7 | -6.6 | -10.7 | -5.2 | 4.9 | -16.4
CC(=O)Oc1cc2c3c(c1)/C(=C1/SC(=S)NC1=O)C(=O)N3C(C)(C)C=C2C | 19.2* | 24.8 | -0.1 | 17.9 | 5.3 | 5.2 | 22.3*
N#C/C(=N\Nc1cccc([N+](=O)[O-])c1)C(=O)c1ccc(Br)cc1 | 26.9* | 28.9* | -3.9 | 23.5 | -5.0 | 5.5 | 26.2*
COc1ccc(Cn2c(C(F)(F)F)ccc(C(N)=O)c2=O)cc1 | -5.2 | 4.8 | -1.0 | 5.0 | -4.2 | -3.5 | ·
CCC(=O)NC(c1ccccc1Cl)c1c(O)ccc2ccccc12 (centres undefined) | 18.4* | 46.7* | -1.6 | -5.9 | -3.9 | 2.1 | 1.2
O=C1CCCC2=C1Sc1ccc(Cl)cc1N2 | 1.9 | 9.5 | -1.1 | 5.6 | -4.8 | 9.0 | ·
COc1ccc(CC(=O)NCc2cccc(CNC(=O)Cc3ccc(OC)c(OC)c3)c2)cc1OC | -0.6 | 6.5 | -0.5 | 3.6 | · | 7.5 | ·
COc1ccc(/C=C(\C#N)C(=O)NCCc2ccccc2)cc1OCc1ccccc1 | -19.5 | -10.8 | -1.6 | -0.4 | -9.2 | 1.1 | ·
Cc1ccc(-c2ccc(/C=C3\C(=O)ON=C3c3ccccc3)o2)c([N+](=O)[O-])c1 | 21.8* | 10.6 | -6.2 | 30.7 | -2.3 | 5.4 | 7.5
COc1ccc(C(C)(C)C)cc1NC(=O)Nc1ccc2c(c1)OCO2 | 18.1 | 4.1 | 1.7 | -4.3 | 0.9 | 1.9 | ·
O=c1oc(-c2ccccc2F)nc2scc(-c3ccccc3)c12 | 55.4* | -11.9 | 1.9 | -8.8 | -3.7 | -2.0 | 54.4* | Fam108b inh=80.0*
N[C@H](CSCc1ccccc1)C(=O)Nc1ccc([N+](=O)[O-])cc1 | 29.5* | 26.3* | -1.8 | 8.2 | · | -3.4 | -5.3
S=C(NNc1ccnc2cc(Cl)ccc12)Nc1ccc(Cl)cc1Cl | 7.3 | 25.1 | -4.1 | 9.6 | 2.2 | -0.2 | ·
O=C/C=C/c1c(-c2ccccc2)cc2oc3ccccc3cc1-2 | 27.4* | 6.2 | -8.5 | 30.6 | · | 16.0 | -12.4
SMILES | Fam108B inh | PME-1 primary | PAD4 FP inh | GSTO1 inh | RBBP9 inhibitor | PRMT1 FP inh | Fam108b inh conf | others
COc1cc2c(cc1NC(=S)Nc1cccc(C(F)(F)F)c1)oc1ccccc12 | 24.4* | -1.1 | -2.7 | -3.3 | -6.2 | 3.1 | 44.6* | Fam108b inh=85.0*
COc1ccc(N(C(=O)CNC(=O)c2cccs2)C(C(=O)NCC2CCCO2)c2ccc(OC)c(OC)c2)cc1 (centres undefined) | 2.4 | 3.1 | -1.0 | 9.6 | 2.5 | -1.9 | ·
CCC/C(C)=N/NC(=O)c1ccccc1O | -3.4 | -9.6 | -1.2 | 1.5 | -2.5 | -1.3 | ·
O=C(O)C(S)C(S)C(=O)O (centres undefined) | 21.1* | -3.9 | 1.8 | 64.2* | · | · | 12.9
Cc1cc(C)nc(SCc2ccc(C(=O)N/N=C/c3cccc(O)c3O)cc2)n1 | 49.5* | 26.2* | -5.3 | -43.6 | -6.1 | 1.0 | 81.8*
COc1ccc(Cl)cc1NC(=O)CCNS(=O)(=O)c1cccc2nonc12 | 4.6 | -1.1 | -3.2 | 3.3 | · | -0.4 | ·
COC(=O)c1ccc(COc2ccc(/C=C(\C#N)c3nc4ccccc4[nH]3)cc2OC)o1 | 18.6* | -29.5 | -1.5 | -6.4 | -8.9 | -4.9 | -15.8
Cc1ccc(OCC(=O)NNC(=O)c2ccc3c(=O)n4c(nc3c2)CCC4)cc1 | -4.7 | -7.2 | -6.8 | -13.2 | · | -3.6 | ·
CCn1c2ccccc2c2cc(NC(=O)c3cc(OC)c(OC)c(OC)c3)ccc21 | 18.7* | 12.9 | -1.4 | -3.0 | -3.9 | -0.9 | -5.3
COc1ccc(NC(=S)Nc2cccc([N+](=O)[O-])c2)cc1 | -1.8 | 5.1 | 0.6 | -3.2 | 0.1 | -4.5 | ·
COc1ccc(C=NNC(=O)c2cc(O)c(O)c(O)c2)cc1COc1ccc(C(=O)OCC(C)C)cc1 | · | · | · | · | · | · | · | Fam108b inh=30.0
COc1ccc(NC(=S)NNc2ccc([N+](=O)[O-])cc2S(=O)(=O)Nc2ccc(C)cc2C)cc1 | 32.5* | 22.2 | -2.6 | 1.3 | -4.7 | 23.9* | 10.8
COc1ccc(OCC(O)CNC2CCCC2)cc1 (centres undefined) | · | · | · | · | · | -0.6 | ·
O=C(CSc1nnc(-c2ccccc2)o1)NC(=O)Cc1ccccc1 | · | · | -0.8 | · | · | 2.0 | ·
O=C(NCc1ccco1)c1sc(=S)n2c1[nH]c(=O)c1ccccc12 | 38.2* | 16.1 | -4.0 | -76.7 | -5.4 | 4.2 | 33.7* | Fam108b inh=15.0
COc1ccc(N/N=C(\C=N\O)C(=O)c2ccc(OC)cc2)cc1 | 47.2* | 57.4* | 0.8 | -5.2 | -1.7 | 0.0 | 42.3*
COC(=O)C1=C(C)N=c2s/c(=C3\C(=O)Nc4ccccc43)c(=O)n2C1c1ccccc1 (centres undefined) | · | · | · | · | -4.5 | · | ·
Nc1ccc(-c2cc3ccccc3oc2=O)cc1 | 2.5 | 4.0 | -1.3 | 1.9 | · | 0.9 | ·
Cc1cccc(NC(=S)N/N=C/c2c[nH]c3ccccc23)c1 | 22.3* | 38.5* | -4.4 | -4.9 | 3.8 | 3.7 | 15.8
CC(C)(C)c1nc2scc(-c3ccc(Cl)cc3)c2c(=O)o1 | 20.8* | -4.1 | 4.3 | 3.7 | 0.5 | 1.9 | 19.4*

Compound activity as filed in PubChem.
